Test results: ChEMBL document CHEMBL1123795, “Inhibitors of dopamine beta-hydroxylase. 3. Some 1-(pyridylmethyl)imidazole-2-thiones” (J Med Chem, 1987)

Experiments:
Rattus norvegicus [1] = test: Antihypertensive activity was determined by decrease in blood pressure response in spontaneously hypertensive rat was determined after intraperitoneal administration at a dose of 50 mg/kg; assay type: functional
Method in brief: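 SHR received a single 50 mg/kg ip dose given as a solution in 20% DMF. Blood pressure was read 2 h after dosing, and the reduction (±SEM) was expressed relative to vehicle-dosed control animals.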

[2] = target: T1, Dopamine beta-hydroxylase (Rattus norvegicus) (UniProt Q05754); test: Inhibition of Dopamine beta hydroxylase in spontaneously hypertensive rats at a concentration of 10e-4
T1 sequence (whole entry): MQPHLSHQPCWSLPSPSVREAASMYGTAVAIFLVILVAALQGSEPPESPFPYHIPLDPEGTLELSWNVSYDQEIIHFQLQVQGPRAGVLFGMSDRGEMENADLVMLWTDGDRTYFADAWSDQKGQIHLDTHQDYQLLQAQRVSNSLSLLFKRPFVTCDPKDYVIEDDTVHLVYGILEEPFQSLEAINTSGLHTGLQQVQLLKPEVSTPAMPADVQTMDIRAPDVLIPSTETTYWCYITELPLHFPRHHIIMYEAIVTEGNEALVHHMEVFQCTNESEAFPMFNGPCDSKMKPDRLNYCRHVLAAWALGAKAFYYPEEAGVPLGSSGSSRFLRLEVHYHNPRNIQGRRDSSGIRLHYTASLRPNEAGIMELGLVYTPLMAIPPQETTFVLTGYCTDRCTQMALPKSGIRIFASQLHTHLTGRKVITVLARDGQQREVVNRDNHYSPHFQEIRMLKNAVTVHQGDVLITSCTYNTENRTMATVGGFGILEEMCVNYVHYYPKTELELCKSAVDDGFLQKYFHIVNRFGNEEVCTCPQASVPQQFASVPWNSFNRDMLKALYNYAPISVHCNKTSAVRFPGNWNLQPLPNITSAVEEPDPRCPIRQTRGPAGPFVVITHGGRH
Method in brief: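 The DBH assay was run in vitro, with percent inhibition of product formation versus control measured at 10⁻⁴ M compound.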

Rattus norvegicus [3] = test: Percent increase in DA/NE ratio was determined from assay of DA and NE in the mesenteric artery of spontaneously hypertensive rat after two doses for 50 mg/kg peroral administration; assay type: functional; settings: route oral
Method in brief: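 SHR received two 50 mg/kg doses 18 h apart as suspensions in a 5% PEG 400, 1% methocel vehicle. DA and NE were then assayed in mesenteric artery. The percent change in DA/NE ratio (±SEM) was expressed relative to vehicle-dosed controls.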

[4] = target: T2, Dopamine beta-hydroxylase (Rattus norvegicus, UniProt Q05754); test: Inhibition of Dopamine beta hydroxylase in spontaneously hypertensive rats; Value ranges from 0.4-1.1
T2 sequence (Q05754 whole entry): T1 sequence (whole entry)

[5] = target: T2, Dopamine beta-hydroxylase; test: Inhibition of Dopamine beta hydroxylase in spontaneously hypertensive rats; Value ranges from 76-220
[6] = target: T2, Dopamine beta-hydroxylase; test: Inhibition of Dopamine beta hydroxylase in spontaneously hypertensive rats; Value range from 8.9-13
[7] = target: T2, Dopamine beta-hydroxylase; test: Inhibition of Dopamine beta hydroxylase in spontaneously hypertensive rats; Value ranges from 89-121
[8] = target: T2, Dopamine beta-hydroxylase; test: Inhibition of Dopamine beta hydroxylase in spontaneously hypertensive rats; Value ranges from 21-35
[9] = target: T2, Dopamine beta-hydroxylase
[10] = target: T2, Dopamine beta-hydroxylase; test: Inhibition of Dopamine beta hydroxylase in spontaneously hypertensive rats; Value ranges from 1.3-4.6

| SMILES | inhibition [2] [%] | Decrease in blood pressure (Rattus norvegicus [1]) [mmHg] | Increase (Rattus norvegicus [3]) [%] | other results |
| --- | --- | --- | --- | --- |
| CCCCc1ccc(C(=O)O)nc1 [FUSARIC ACID] | – | 54 | 80 | IC50 [4]: 0.7 µM |
| COc1ccc(Cn2ccnc2S)cn1 | 17 | – | – | – |
| Sc1nccn1Cc1ccccn1 | – | 35 | 141 | IC50 [5]: 131 µM |
| S=c1[nH]ccn1Cc1ccccc1 | – | – | – | IC50 [6]: 11 µM |
| Sc1nccn1Cc1cccnc1 | – | 34 | 52 | IC50 [7]: 104 µM |
| Oc1ccc(Cn2ccnc2S)nc1 | – | 22 | – | IC50 [8]: 27 µM |
| Fc1cc(F)cc(Cn2cc[nH]c2=S)c1 | – | 50 | 407 | IC50 [9]: 1.2 µM |
| Oc1ccc(Cn2cc[nH]c2=S)cc1 | – | 22 | 95 | IC50 [10]: 2.6 µM |

Now from value to compound, other results behind:

| inhibition [2] [%] | SMILES | Decrease in blood pressure (Rattus norvegicus [1]) [mmHg] | Increase (Rattus norvegicus [3]) [%] | other results |
| --- | --- | --- | --- | --- |
| 17 | Sc1nccn1Cc1ccncc1 | 38 | 49 | – |
| 7 | Oc1ccc(Cn2ccnc2S)cn1 | – | – | – |
